Most compounds without a hit are left out; they make up all but 3.7% or so of the library.
KCNQ1 act – potentiates or activates the human KCNQ1 potassium channel; P51787; CHO-K1 KCNQ1, thallium flux FluxOR fluorescence; stronger effect = higher value; B-score at 10 µM; 310,000 tested, 0.35% active;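 active = fluorescence ratio B-score, a plate-corrected score, at least three library SD, with initial intensity B-score within 5 SD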
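assay system = CHO-K1 cells stably expressing KCNQ1 | medium = assay buffer, equal DMSO in all wells | timing = 37 °C overnight plating, 90-min dark dye load, 20-min compound pretreatment | measured by = kinetic FluxOR thallium fluorescence, 10-s 1-Hz baseline, 110-s post-stimulus read | measure = fluorescence change relative to baseline, converted to B score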
KCNK9 block – blocks the human KCNK9 two-pore domain potassium channel | Q9NPC2 | HEK293 KCNK9, FluxOR thallium flux fluorescence; stronger effect = lower value | B-score at 10 µM | 310,000 tested, 1.2% active;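 active = ratio B-score over 3 SD below the library mean, with starting fluorescence within 5 SD of its mean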;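 also: negative B-score means less thallium flux so channel inhibition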
Target sequence (Q9NPC2 whole entry, looked up, the tested form may be a part): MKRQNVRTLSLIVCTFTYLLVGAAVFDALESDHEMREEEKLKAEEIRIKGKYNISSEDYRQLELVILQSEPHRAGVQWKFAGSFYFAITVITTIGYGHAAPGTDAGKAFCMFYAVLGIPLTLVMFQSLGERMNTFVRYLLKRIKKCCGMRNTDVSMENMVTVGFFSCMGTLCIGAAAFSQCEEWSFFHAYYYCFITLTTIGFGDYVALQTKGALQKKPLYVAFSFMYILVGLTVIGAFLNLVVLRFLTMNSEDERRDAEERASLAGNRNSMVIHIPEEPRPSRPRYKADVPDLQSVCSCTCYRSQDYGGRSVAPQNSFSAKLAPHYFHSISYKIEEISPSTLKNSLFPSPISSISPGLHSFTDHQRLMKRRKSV
KCNK3 inh – human KCNK3 channel inhibition, primary screen | O14649 | CHO-KCNK3 thallium flux, FluxOR fluorescence; stronger effect = lower value | 340,000 tested, 0.84% active | B-score at 10 µM;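 active = B-score under library mean minus 4 SD, starting fluorescence ratio at most library mean plus 5 SD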;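 also: more negative B-score means stronger inhibition of thallium flux through KCNK3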
Target sequence (O14649 whole entry, looked up): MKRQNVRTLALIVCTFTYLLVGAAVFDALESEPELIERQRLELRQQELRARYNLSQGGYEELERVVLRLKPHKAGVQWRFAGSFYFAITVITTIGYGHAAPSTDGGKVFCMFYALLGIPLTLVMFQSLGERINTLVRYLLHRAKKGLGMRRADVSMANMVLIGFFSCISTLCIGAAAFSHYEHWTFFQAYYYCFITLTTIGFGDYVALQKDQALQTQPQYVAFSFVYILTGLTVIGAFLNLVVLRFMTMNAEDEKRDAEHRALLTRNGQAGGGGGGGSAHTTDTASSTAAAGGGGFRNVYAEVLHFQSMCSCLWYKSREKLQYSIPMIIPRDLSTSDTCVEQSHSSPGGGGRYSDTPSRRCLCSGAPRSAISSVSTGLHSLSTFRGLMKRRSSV
Kir21 inh – Kir2.1 (mouse) channel inhibition | HEK293-Kir2.1, FluxOR thallium flux fluorescence; stronger effect = lower value | B-score at 10 µM | 310,000 tested, 0.85% active | AID 1672;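 active = fluorescence ratio B-score at or below minus 3 SD of library scores, with starting-brightness B-score within 2 SD, cut at about -4.2 in these data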;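 also: channel flux triggered by added potassium and thallium sulfate stimulus; B-score of peak minus minimum fluorescence over baseline after thallium stimulus; more negative B-score means stronger Kir2.1 block with less thallium influx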
KCNQ1 block – human KCNQ1 channel inhibition; P51787; CHO-K1 KCNQ1, FluxOR thallium flux fluorescence; stronger effect = higher value; B-score at 10 µM; 310,000 tested, 1.3% active; AID 2642;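 active = compounds whose thallium flux B-score, printed positive for inhibition, exceeds three library SD while starting fluorescence stays within three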;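 also: channel opened by potassium depolarization with thallium stimulus after 20 min compound exposure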
hERG protect – compounds protecting human hERG from proarrhythmic drug block | Q12809 | CHO-hERG, FluxOR thallium flux, dofetilide IC70 present | activation (rescue from dofetilide block), less the hit threshold, % at 10 µM | 310,000 tested, 0.51% active | AID 1511;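 active = activation above the mean of controls blocked by dofetilide plus 5 SD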;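 also: thallium influx through hERG after potassium depolarization seen as dye fluorescence rise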
KCNK9 block conf – confirmation of human KCNK9 potassium channel inhibitors | shares compounds with KCNK9 block | HEK293 KCNK9 cells, FluxOR thallium flux fluorescence | inhibition, % at 10 µM | 4,900 tested, 43% active | AID 492992;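 active = thallium signal inhibited by more than 5 SD of the compound-free buffer control wells, on both duplicate plates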
Kir2-1 spec – tests whether KCNK9 modulators also affect mouse Kir2.1; shares compounds with KCNK9 block; inhibition, % at 10 µM; 4,900 tested, 4% active; Kir2.1 cells, FluxOR thallium flux fluorescence; AID 492993;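 active = thallium signal drop more than 5 SD beyond the mean of the no-compound control wells, seen in both duplicate plates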;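 also: signal is fluorescence rise after thallium addition divided by baseline fluorescence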
HEK293 Tl ctr – second check of KCNK9 modulator effects in non-induced HEK293 cells. shares compounds with KCNK9 block. AID 492997. inhibition, % at 10 µM. FluxOR thallium flux. 4,900 tested, 40% active;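 active = thallium signal drop beyond 5 SD of the untreated control mean, on both duplicate plates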
Of the large screens only hits and unclear results are named; the others gave an inactive call (follow-up assays come after a bar, where shown).

CC1Cc2ccccc2N1C(=O)CN1CCc2ccccc2C1 (stereo unspecified)	none | KCNK9 block conf inactive | Kir2-1 spec inactive | HEK293 Tl ctr inactive
COc1cccc(CNC(=O)CCS(=O)(=O)c2cccc3nsnc23)c1	none
Cc1ccc(NC(=O)c2ccc(NS(=O)(=O)c3cccc4cccnc34)cc2)cc1	none
CCSc1nc2ccccc2n1C(=O)c1ccc(S(=O)(=O)N2CCCCCC2)cc1	none | KCNK9 block conf inactive | Kir2-1 spec inactive | HEK293 Tl ctr inactive
CN(C/C=C/C#CC(C)(C)C)Cc1cccc2ccccc12	none | KCNK9 block conf inactive | Kir2-1 spec inactive | HEK293 Tl ctr inactive
Cn1c(=O)c2nc(-c3ccc(Cl)cc3Cl)oc2c2ccccc21	KCNK9 block -10.2 | KCNK9 block conf 27.5% | Kir2-1 spec inactive | HEK293 Tl ctr 32.5%
C=CCN(c1ccccc1OC)S(=O)(=O)c1cccc(C(=O)Nc2nnc(C3CC3)s2)c1	none (no result: KCNQ1 act, KCNK9 block, Kir21 inh, KCNQ1 block, hERG protect)
O=C(CN(CCc1ccccc1)C(=O)CNS(=O)(=O)c1ccc(F)cc1)NCC1CCCO1 (stereo unspecified)	none
CC1CC(C)CN(S(=O)(=O)c2ccc(C(=O)Nc3nnc(C4CC4)o3)cc2)C1 (stereo unspecified)	none
CCc1ccc(NC(=O)C(=O)NCCN2CCN(C(=O)c3ccco3)CC2)cc1	none
COc1ccc(Sc2nnc(-c3ccccc3)cc2C#N)cc1	none
CCCCc1noc(-c2c(-c3ccccc3Cl)noc2C)n1	none | KCNK9 block conf inactive | Kir2-1 spec inactive | HEK293 Tl ctr inactive
COc1ccccc1C1(CC(=O)O)CCOC(C(C)C)C1 (stereo unspecified)	none
Cc1ccccc1N1CCN(c2ncnc3scc(-c4cccs4)c23)CC1	KCNK9 block -13.6 | KCNK9 block conf 44.5% | Kir2-1 spec inactive | HEK293 Tl ctr inactive
O=c1cc(N2CCCCC2)c(-c2ccccc2)nn1Cc1ccc(Cl)cc1Cl	KCNK9 block -21, KCNQ1 block 9 | KCNK9 block conf 80% | Kir2-1 spec inactive | HEK293 Tl ctr 46%
CCn1ncc(Br)c1C(=O)Nc1ccccc1C(=O)OC	none
C/C(=N\Nc1nc2ccccc2s1)c1ccc(Br)s1	KCNQ1 act 10 | KCNK9 block conf inactive | Kir2-1 spec inactive | HEK293 Tl ctr inactive
Cc1ccc(C(=O)N2C(=S)C(c3ccc(F)cc3)=NC23CCN(C)CC3)cc1	none | KCNK9 block conf inactive | Kir2-1 spec inactive | HEK293 Tl ctr inactive
Cc1ccnc(N2CCCC(C(=O)Nc3cccc(C)c3C)C2)n1 (stereo unspecified)	none
CC(C)c1ccc(NC(=O)C(c2ccc3c(c2)OCO3)N2CCC3(CC2)OCCO3)cc1 (stereo unspecified)	none
O=c1oc2ccccc2c2c1ccc1ccccc12	none (no result: KCNQ1 act, KCNK9 block, Kir21 inh, KCNQ1 block, hERG protect)
CN(C)S(=O)(=O)c1ccc(N2CCCC2)c(C(=O)Nc2ccccc2N2CCOCC2)c1	none (no result: KCNQ1 act, KCNK9 block, Kir21 inh, KCNQ1 block, hERG protect)
Cn1c(SSc2ccc(-c3cccnc3)n2C)ccc1-c1cccnc1	none (no result: KCNQ1 act, KCNK9 block, Kir21 inh, KCNQ1 block, hERG protect)
Cc1ccc2c(c1)CCCN2S(=O)(=O)c1cccc(C(=O)Nc2ccccc2C(=O)O)c1	none
Cc1cccnc1NC(=O)C1CCN(S(=O)(=O)c2c(C)noc2/C=C/c2ccco2)CC1	none | KCNK9 block conf inactive | Kir2-1 spec inactive | HEK293 Tl ctr inactive
COc1ccc(CNC(=O)CN(c2cc(C)cc(C)c2)S(=O)(=O)c2c(C)noc2C)cc1	KCNK9 block -8.61 | KCNK9 block conf inactive | Kir2-1 spec inactive | HEK293 Tl ctr inactive
CCCCCC(=O)Nc1ccccc1N1CCN(c2ccccc2)CC1	KCNK9 block -12.8, KCNK3 inh -10.5 | KCNK9 block conf 49.0% | Kir2-1 spec inactive | HEK293 Tl ctr 36.5%
CSc1ccccc1OCc1cc(C(=O)N2CCc3sccc3C2)no1	none | KCNK9 block conf inactive | Kir2-1 spec inactive | HEK293 Tl ctr inactive
OCc1ccccc1OCCCN1CCC(Cc2ccccc2)CC1	none
Cc1ccc(-c2ccc(SCC(=O)N3CCCc4ccccc43)nn2)cc1	none (no result: KCNK3 inh) | KCNK9 block conf inactive | Kir2-1 spec inactive | HEK293 Tl ctr inactive
CC(C)NC(=O)c1ccc(CN2CCC(Cc3ccccc3)CC2)cc1	none
COC(=O)C1=C(N)Oc2cc(C)n(Cc3ccco3)c(=O)c2C1c1cccc(Cl)c1 (stereo unspecified)	KCNK9 block -13 | KCNK9 block conf 46% | Kir2-1 spec inactive | HEK293 Tl ctr 45%
Cc1ccc(Sc2nnc(Cc3ccccc3)c3ccccc23)cc1	KCNK9 block -13 | KCNK9 block conf 70% | Kir2-1 spec inactive | HEK293 Tl ctr 42%
OCC1(Cc2cccc(C(F)(F)F)c2)CCN(Cc2cc(F)cc(F)c2)CC1	none | KCNK9 block conf inactive | Kir2-1 spec inactive | HEK293 Tl ctr inactive
O=C(CCc1nc(-c2ccc(Cl)cc2)no1)NC1CCCC1	none
C[C@H]1CC[C@H]2C(=O)N3[C@H](c4cccc(N5CCCC5=O)c4)[C@@H](C)CC[C@H]3C(=O)N2[C@@H]1c1cccc(N2CCCC2=O)c1	none (no result: KCNK3 inh)
Cc1ccc(SCC(=O)O/N=C(\N)c2cccc([N+](=O)[O-])c2)cc1	none | KCNK9 block conf inactive | Kir2-1 spec inactive | HEK293 Tl ctr 27.5%
COc1ccc(CNC(=O)CN(c2ccc(C)cc2)S(=O)(=O)c2c(C)noc2C)cc1	none
NS(=O)(=O)c1cccc(NS(=O)(=O)c2cccc(C(F)(F)F)c2)c1	none
CSc1nc(C(=O)N2CCCC(N3CCN(c4ccccc4C)CC3)C2)cs1 (stereo unspecified)	none | KCNK9 block conf inactive | Kir2-1 spec inactive | HEK293 Tl ctr inactive
Nn1cnc2c(c1=O)C1(CCCCC1)Cc1ccccc1-2	none
Cn1cc(SCC(=O)N2CCOCC2)c2ccccc21	none
CCOC(=O)Cc1c(C)nc2c(-c3ccc(Cl)cc3)c(C)nn2c1C	none
COc1ccc(S(=O)(=O)Cc2ccc(C(=O)N3CCN(c4cccc(C)c4)C(C)C3)o2)cc1 (stereo unspecified)	none | KCNK9 block conf inactive | Kir2-1 spec inactive | HEK293 Tl ctr inactive
N#CC1=C(N)SC(N)=C(C#N)C1c1ccc([N+](=O)[O-])cc1	none | KCNK9 block conf inactive | Kir2-1 spec inactive | HEK293 Tl ctr inactive
CCN(CC)c1ccc(/C=N/N2CCN(Cc3ccccc3)CC2)cc1	none | KCNK9 block conf inactive | Kir2-1 spec inactive | HEK293 Tl ctr inactive
CC(Oc1cc(F)ccc1[N+](=O)[O-])C(=O)N(C)CC(=O)Nc1ccccc1C(F)(F)F (stereo unspecified)	none
CCn1c(=O)c(C(=O)NCCc2ccc(Cl)cc2)c(O)c2ccccc21	none

Screens deposited in PubChem by Johns Hopkins Ion Channel Center.
